Test results taken from publication PMC3778256 (Epilepsy research, 2012).

Experiments:
[1] = test system: P-glycoprotein (Pgp) at the blood-brain barrier; details: naïve rats, 15 mg/kg; ref Kuntner et al. 2010; cited from earlier work
[2] = Plasma protein binding by ultrafiltration; format: in vitro ADME; details: rat plasma, n = 3
[3] = test system: P-glycoprotein (Pgp) at the blood-brain barrier; assay: Paired small-animal PET scans in rats before and after tariquidar
[4] = molecular target: multidrug resistance proteins (MRPs) at the murine BBB (Mus musculus, UniProt O35379); details: single 60-min PET scans, n = 4 each
Chain of multidrug resistance proteins (MRPs) at the murine BBB (Mus musculus, UniProt O35379) (O35379 whole entry): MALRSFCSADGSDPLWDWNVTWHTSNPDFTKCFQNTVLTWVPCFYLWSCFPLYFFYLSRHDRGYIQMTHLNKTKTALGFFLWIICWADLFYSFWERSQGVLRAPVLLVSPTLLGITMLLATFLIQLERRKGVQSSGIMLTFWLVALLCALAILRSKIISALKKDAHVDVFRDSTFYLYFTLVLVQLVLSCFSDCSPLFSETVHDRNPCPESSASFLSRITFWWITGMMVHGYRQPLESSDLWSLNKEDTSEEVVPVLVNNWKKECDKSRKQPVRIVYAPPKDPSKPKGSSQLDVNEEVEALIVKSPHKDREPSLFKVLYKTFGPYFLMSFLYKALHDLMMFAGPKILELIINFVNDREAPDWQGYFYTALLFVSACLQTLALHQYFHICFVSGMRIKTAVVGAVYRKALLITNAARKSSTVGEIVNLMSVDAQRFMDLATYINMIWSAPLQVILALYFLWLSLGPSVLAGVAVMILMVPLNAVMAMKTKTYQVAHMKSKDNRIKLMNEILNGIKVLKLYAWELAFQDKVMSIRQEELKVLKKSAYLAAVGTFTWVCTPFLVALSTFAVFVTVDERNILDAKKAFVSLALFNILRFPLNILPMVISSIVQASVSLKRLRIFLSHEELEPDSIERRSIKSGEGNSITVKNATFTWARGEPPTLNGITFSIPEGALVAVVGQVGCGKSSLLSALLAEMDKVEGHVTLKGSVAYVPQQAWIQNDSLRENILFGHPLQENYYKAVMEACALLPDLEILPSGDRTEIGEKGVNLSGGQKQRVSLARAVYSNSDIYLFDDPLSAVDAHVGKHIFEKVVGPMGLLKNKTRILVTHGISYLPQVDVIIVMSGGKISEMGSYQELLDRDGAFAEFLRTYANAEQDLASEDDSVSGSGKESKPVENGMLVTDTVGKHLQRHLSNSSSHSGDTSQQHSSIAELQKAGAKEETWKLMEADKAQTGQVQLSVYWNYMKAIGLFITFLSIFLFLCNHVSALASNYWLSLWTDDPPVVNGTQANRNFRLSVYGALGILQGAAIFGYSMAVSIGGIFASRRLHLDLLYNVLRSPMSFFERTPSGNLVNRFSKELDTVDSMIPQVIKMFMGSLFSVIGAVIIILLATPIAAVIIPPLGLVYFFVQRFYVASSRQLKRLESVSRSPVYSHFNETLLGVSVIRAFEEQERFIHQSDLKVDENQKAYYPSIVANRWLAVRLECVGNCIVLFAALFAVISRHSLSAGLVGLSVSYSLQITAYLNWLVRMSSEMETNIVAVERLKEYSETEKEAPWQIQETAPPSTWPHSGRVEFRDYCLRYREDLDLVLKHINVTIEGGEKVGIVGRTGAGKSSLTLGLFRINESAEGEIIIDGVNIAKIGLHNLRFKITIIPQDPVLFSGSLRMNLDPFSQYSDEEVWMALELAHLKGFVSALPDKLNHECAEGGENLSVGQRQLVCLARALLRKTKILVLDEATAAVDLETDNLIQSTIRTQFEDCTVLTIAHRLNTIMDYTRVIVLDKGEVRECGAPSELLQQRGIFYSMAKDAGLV

[5] = test system: multidrug resistance proteins (MRPs) at the murine BBB; details: wild-type mice, MK571 20 mg/kg iv 30 min before scan
[6] = test system: P-glycoprotein (Pgp) at the blood-brain barrier
[7] = Radio-HPLC analysis of radiolabelled metabolites in rat plasma and brain; details: 40 min after injection
human MDR1 (Pgp) [8] = molecular target: T1, human MDR1 (Pgp) (Homo sapiens, UniProt P08183); assay: Concentration equilibrium transport assay in LLC-MDR1 cells; format: cell-based; details: 50 μM both chambers, 6 h, with/without tariquidar 0.5 μM
T1 sequence (P08183 whole entry): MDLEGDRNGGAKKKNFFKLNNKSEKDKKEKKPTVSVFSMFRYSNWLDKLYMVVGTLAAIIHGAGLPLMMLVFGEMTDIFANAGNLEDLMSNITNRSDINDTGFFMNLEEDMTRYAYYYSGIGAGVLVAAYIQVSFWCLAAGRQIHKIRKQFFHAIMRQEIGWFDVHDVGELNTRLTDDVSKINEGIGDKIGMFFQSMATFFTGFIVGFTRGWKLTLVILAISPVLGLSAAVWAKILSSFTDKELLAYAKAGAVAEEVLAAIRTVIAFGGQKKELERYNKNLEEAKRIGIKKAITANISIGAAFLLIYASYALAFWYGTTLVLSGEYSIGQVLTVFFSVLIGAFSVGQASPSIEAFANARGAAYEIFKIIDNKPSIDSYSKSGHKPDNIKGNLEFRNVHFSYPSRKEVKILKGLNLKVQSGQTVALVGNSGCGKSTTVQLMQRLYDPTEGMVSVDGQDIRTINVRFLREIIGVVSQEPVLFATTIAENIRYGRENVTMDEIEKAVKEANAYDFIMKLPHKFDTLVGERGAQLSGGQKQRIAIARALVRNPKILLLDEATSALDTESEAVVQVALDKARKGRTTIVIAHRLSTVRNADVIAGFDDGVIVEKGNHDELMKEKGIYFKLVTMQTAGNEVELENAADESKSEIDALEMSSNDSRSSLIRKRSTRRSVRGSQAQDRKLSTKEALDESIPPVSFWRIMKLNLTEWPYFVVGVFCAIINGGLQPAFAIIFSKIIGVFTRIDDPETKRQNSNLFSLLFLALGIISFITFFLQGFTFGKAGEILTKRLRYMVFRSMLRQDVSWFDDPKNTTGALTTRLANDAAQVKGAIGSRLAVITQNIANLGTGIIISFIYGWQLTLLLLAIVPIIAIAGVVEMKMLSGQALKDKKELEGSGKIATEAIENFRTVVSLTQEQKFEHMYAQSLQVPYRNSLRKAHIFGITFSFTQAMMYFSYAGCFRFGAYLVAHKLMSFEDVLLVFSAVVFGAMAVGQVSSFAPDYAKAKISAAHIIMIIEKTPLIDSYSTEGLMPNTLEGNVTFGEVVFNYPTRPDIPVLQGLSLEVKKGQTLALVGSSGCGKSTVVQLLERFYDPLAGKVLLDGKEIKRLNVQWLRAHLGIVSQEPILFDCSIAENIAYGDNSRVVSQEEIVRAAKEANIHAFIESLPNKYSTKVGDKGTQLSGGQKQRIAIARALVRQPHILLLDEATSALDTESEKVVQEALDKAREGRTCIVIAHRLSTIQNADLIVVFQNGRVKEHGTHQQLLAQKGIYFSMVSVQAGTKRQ

murine Mdr1a (Pgp) = murine Mdr1a (Pgp) (Mus musculus, UniProt P21447); assay: Concentration equilibrium transport assay in LLC-Mdr1a cells; format: cell-based; details: 50 μM both chambers, 6 h, with/without tariquidar 0.5 μM
human MRP1 = human MRP1 (Homo sapiens, UniProt P33527); assay: Concentration equilibrium transport assay in LLC-MRP1 cells; format: cell-based; details: 50 μM both chambers, 6 h, with/without MK571 50 μM
Chain of human MRP1 (P33527 whole entry): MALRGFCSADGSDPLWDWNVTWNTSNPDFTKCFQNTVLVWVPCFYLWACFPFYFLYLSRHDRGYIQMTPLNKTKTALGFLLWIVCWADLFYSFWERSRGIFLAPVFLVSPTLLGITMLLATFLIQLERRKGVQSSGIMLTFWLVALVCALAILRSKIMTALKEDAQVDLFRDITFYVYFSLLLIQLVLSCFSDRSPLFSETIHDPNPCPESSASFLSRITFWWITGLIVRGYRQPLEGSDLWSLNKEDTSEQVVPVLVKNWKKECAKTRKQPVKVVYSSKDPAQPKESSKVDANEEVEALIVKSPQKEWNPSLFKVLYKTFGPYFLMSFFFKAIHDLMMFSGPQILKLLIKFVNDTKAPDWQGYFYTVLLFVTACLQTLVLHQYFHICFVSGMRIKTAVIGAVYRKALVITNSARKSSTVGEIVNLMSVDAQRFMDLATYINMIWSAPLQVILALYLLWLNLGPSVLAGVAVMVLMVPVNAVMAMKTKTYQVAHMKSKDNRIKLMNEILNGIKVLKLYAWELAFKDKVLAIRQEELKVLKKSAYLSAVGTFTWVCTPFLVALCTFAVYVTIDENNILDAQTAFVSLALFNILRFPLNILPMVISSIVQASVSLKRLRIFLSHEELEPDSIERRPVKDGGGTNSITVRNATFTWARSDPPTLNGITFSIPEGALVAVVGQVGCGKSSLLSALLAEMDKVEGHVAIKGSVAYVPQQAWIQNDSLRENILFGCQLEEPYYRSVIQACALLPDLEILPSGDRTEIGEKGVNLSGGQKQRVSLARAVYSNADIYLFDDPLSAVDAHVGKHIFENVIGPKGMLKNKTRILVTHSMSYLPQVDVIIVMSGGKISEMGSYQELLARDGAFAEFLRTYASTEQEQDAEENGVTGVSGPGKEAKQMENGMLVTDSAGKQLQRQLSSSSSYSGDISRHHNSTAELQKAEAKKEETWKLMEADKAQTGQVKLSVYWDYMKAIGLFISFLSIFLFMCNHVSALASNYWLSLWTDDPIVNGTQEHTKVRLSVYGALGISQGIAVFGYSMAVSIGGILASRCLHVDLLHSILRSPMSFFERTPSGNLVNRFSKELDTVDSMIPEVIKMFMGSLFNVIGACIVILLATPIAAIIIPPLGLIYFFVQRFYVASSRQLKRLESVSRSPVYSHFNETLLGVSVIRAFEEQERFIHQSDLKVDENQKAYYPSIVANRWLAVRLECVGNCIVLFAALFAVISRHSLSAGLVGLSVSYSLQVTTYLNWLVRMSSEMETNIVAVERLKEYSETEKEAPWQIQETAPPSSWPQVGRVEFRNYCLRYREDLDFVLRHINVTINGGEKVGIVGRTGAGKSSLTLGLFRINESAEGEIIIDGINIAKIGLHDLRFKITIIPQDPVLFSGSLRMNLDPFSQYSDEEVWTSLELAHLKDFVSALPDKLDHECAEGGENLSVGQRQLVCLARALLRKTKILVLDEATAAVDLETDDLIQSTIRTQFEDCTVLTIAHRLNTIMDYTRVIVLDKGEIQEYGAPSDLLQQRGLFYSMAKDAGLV
Summary of the method: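 LLC-PK1 transfected with MRP1, ≤13 passages, seeded at 0.3 × 10^6 cells/cm2 on polyester filters; assayed 5–7 days post-confluence in Opti-MEM after 1 h pre-incubation ± MK571 50 µM. Test compound 50 µM in both chambers; both sampled at 60, 120, 240, 360 min; 37°C, 5% CO2, 50 rpm; triplicate. Integrity: TEER, [14C]mannitol; calcein-AM 1 µM positive control.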

human MDR1 (Pgp) [9] = molecular target: T1, human MDR1 (Pgp); details: tariquidar 0.5 μM; ref Luna-Tortós et al. 2008; cited from earlier work

COc1cc2c(cc1OC)CN(CCc1ccc(NC(=O)c3cc(OC)c(OC)cc3NC(=O)c3cnc4ccccc4c3)cc1)CC2 [tariquidar]
inhibition of Pgp at the BBB [1]: completely inhibit Pgp

CCC1(c2ccccc2)C(=O)NC(=O)N([11CH3])C1=O (centres unmarked) [[^11C]mephobarbital]
fraction unbound in plasma [2]: 0.21±0.05
Peak brain activity uptake (SUV) ([3]; scan 1 (before tariquidar), about 1 min after iv injection, n = 3): 3.1±0.2 SUV
brain-to-blood AUC0-60 ratio ([3]; scan 1 (before tariquidar), n = 3): 2.0±0.5
brain-to-blood AUC0-60 ratio in scan 1 as compared to (R)-[11C]verapamil ([3]; scan 1, Supplementary Fig. S1): two times higher
brain-to-blood AUC0-60 ratio ([3]; scan 2 (after tariquidar 15 mg/kg iv), n = 3): 2.4±0.3
Brain uptake, wild-type versus Mrp1(-/-) mice [4]: did neither differ
Brain uptake, untreated versus MK571 pretreated mice [5]: did neither differ
Blood activity concentrations (SUV), comparison of groups and scans ([6]; 25 and 60 min, wild-type and Mdr1a/b(-/-) mice, scan 1 and 2, three comparisons excepted (p < 0.05)): similar
Brain AUC0-60, wild-type versus Mdr1a/b(-/-) mice ([6]; scan 1 and scan 2, respectively, n = 3 each): not significantly different
Brain AUC0-60, scan 2 relative to scan 1 ([6]; wild-type mice, tariquidar 15 mg/kg, p = 0.013): significantly decreased
total activity in brain in the form of unchanged parent ([7]; rat brain tissue extracts, n = 5): 96±6%
total activity in plasma as unchanged parent ([7]; rat plasma): > 85%

CCC1(c2ccccc2)C(=O)NC(=O)N(C)C1=O (centres unmarked) [mephobarbital, methylphenobarbital]
basolateral-to-apical transport by human MDR1 (human MDR1 (Pgp) [8]): lack of active transport
basolateral-to-apical transport by murine Mdr1a (murine Mdr1a (Pgp)): lack of active transport
basolateral-to-apical transport by human MRP1 (human MRP1): lack of active transport

CCC1(c2ccccc2)C(=O)NC(=O)NC1=O [phenobarbital]
inhibition of MDR1 transport by tariquidar (human MDR1 (Pgp) [9]): 54%
